According to ChEMBL document CHEMBL4627381, “Licochalcone A Selectively Resensitizes ABCG2-Overexpressing Multidrug-Resistant Cancer Cells to Chemotherapeutic Drugs” (J Nat Prod, 2020):

How the values were obtained:
S1-M1-80 [1] = assay: Induction of apoptosis in human S1-M1-80 cells harboring ABCG2 (unknown origin) assessed as early apoptotic cells at 10 uM incubated for 48 hrs by annexin V/propidium iodide staining based flow cytometry (reference value: 2.8%); format: functional
S1 [2] = assay: Induction of apoptosis in human S1 cells assessed as necrotic cells at 10 uM incubated for 48 hrs in presence of topotecan by annexin V/propidium iodide staining based flow cytometry (reference value: 0.2%); format: functional
In short: (§1)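 S1 cells were exposed for 48 h to DMSO, 10 μM compound, 5 μM topotecan, or 5 μM topotecan plus 10 μM compound. They were then stained with 1.25 μg/mL annexin V–FITC and 0.1 mg/mL PI for 15 min at room temperature. 10000 cells per sample were analysed by flow cytometry; three independent experiments.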

S1 [3] = assay: Induction of apoptosis in human S1 cells assessed as early apoptotic cells at 10 uM incubated for 48 hrs by annexin V/propidium iodide staining based flow cytometry (reference value: 2%); format: functional; in short: as §1
[4] = target: T1, Broad substrate specificity ATP-binding cassette transporter ABCG2 (Homo sapiens, UniProt Q9UNQ0); assay: Inhibition of ABCG2 (unknown origin)-mediated pheophorbide A efflux in human S1 cells incubated for 1 hr by FACScan flow cytometry; format: cell-based; conditions: s1, 1 h
T1 sequence (Q9UNQ0 whole entry): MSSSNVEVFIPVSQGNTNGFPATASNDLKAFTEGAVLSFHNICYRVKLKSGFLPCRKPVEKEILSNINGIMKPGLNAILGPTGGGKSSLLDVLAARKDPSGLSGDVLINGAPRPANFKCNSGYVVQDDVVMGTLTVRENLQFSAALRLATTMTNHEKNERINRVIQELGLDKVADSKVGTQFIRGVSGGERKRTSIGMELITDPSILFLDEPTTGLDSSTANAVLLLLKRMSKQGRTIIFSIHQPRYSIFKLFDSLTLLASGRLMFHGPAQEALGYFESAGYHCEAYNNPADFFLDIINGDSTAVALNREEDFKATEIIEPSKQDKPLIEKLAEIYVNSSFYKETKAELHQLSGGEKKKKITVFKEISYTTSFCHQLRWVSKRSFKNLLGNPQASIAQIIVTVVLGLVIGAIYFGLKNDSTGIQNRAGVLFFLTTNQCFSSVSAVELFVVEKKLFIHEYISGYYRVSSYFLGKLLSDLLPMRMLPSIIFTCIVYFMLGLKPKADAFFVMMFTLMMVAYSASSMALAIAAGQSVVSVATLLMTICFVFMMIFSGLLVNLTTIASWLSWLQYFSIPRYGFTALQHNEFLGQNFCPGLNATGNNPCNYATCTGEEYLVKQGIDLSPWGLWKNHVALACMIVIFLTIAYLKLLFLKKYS
In short: (§2)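 Cells held drug-free 7 days. 3 × 10^5 cells were suspended in IMDM with 5% FCS and loaded with pheophorbide A (ex 395/em 670 nm) for 1 h, with or without LCA (20 μM for single-concentration accumulation) or Ko143 3 μM as reference. Read immediately by flow cytometry. Efflux inhibition was run over a concentration range; mean ± SD of three experiments.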

HEK293 [5] = assay: Induction of pheophorbide A accumulation in HEK293 cells at 20 uM incubated for 1 hr by FACScan flow cytometry; format: cell-based; conditions: human, hek293, 1 h; in short: as §2
GES1 = assay: Cytotoxicity against human GES-1 cells; format: cell-based
S1-M1-80 [6] = assay: Cytotoxicity against human S1-M1-80 cells harboring ABCG2 (unknown origin) after 72 hrs by MTT assay; format: functional, cell-based; conditions: S1-M1-80, 72 h
In short: (§3)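 Cells seeded at 5000/well, allowed 24 h, then exposed to a concentration series for 72 h at 37 °C in DMSO vehicle (up to 0.5% v/v). HEK293 lines were read with CCK-8 and cancer lines with MTT. IC50 was taken from fitted dose-response curves over at least three independent experiments. Lines were kept drug-free for 7 days before assay.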

HEK293 [7] = assay: Cytotoxicity against HEK293 cells after 72 hrs by CCK8 assay; format: cell-based; conditions: Homo sapiens, HEK293, 72 h; in short: as §3
[8] = target: T1, Broad substrate specificity ATP-binding cassette transporter ABCG2; assay: Reversal of ABCG2 (unknown origin)-mediated multidrug resistance in human H460-MX20 cells assessed as fold change in topotecan IC50 at 3 uM after 72 hrs by MTT assay relative to topotecan IC50; format: cell-based
In short: (§4)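 Cells held drug-free 7 days, seeded at 5000 per well for 24 h, then exposed 72 h to mitoxantrone or topotecan dilutions with DMSO (≤0.5%), LCA 0.5–3.0 μM, or Ko143 1.0 μM. Viability was read by MTT. IC50 came from fitted dose-response curves of three independent experiments. Fold-reversal = IC50 without modulator divided by IC50 with modulator.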

[9] = target: T1, Broad substrate specificity ATP-binding cassette transporter ABCG2; assay: Reversal of ABCG2 (unknown origin)-mediated multidrug resistance in human H460-MX20 cells assessed as fold change in mitoxantrone IC50 at 3 uM after 72 hrs by MTT assay relative to mitoxantrone IC50; format: cell-based; in short: as §4
NCI-H460 = assay: Effect on mitoxantrone-induced cytotoxicity against human H460 cells assessed as fold change in mitoxantrone IC50 at 1 uM after 72 hrs by MTT assay relative to mitoxantrone IC50; format: functional
In short: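 Parental S1 colon and H460 lung cancer cells were exposed for 72 h to a mitoxantrone or topotecan concentration series, with or without modulator at 0.5–3.0 μM, and read by MTT. Fold-reversal is IC50 without modulator divided by IC50 with modulator, taken from dose-response curves of three independent experiments.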

[10] = target: T1, Broad substrate specificity ATP-binding cassette transporter ABCG2; assay: Reversal of ABCG2 (unknown origin)-mediated multidrug resistance in human S1-M1-80 cells assessed as fold-change in mitoxantrone IC50 at 0.5 uM after 72 hrs by MTT assay relative to mitoxantrone IC50; format: cell-based; conditions: s1-m1-80, 72 h; in short: as §4
HEK293 [11] = assay: Effect on topotecan-induced cytotoxicity against HEK293 cells assessed as fold change in topotecan IC50 at 0.5 uM after 72 hrs by CCK8 assay relative to topotecan IC50; format: cell-based; conditions: human, hek293, 72 h
In short: (§5)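 Reversal assay in parental pcDNA-HEK293 and transfected HEK293 lines (ABCB1 for colchicine, ABCC1 for etoposide, ABCG2 for mitoxantrone/topotecan). Substrate drug series was given with or without nontoxic modulator (0.5, 1.0, 2.0 or 3.0 μM) for 72 h, with a CCK-8 read-out. Fold-reversal is substrate IC50 without modulator divided by IC50 with modulator. Three independent experiments.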

[12] = target: T2, ATP-dependent translocase ABCB1 (Homo sapiens, UniProt P08183); assay: Reversal of human ABCB1-mediated multidrug resistance in HEK293/MDR19 cells assessed as fold change in colchicine IC50 at 3 uM after 72 hrs by CCK8 relative to colchicine IC50; format: cell-based
In short: (§6)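 Cells were seeded at 5000/well for 24 h, then given colchicine, etoposide, mitoxantrone or topotecan ± non-toxic modulator (0.5–3.0 μM) for 72 h, with DMSO up to 0.5%. IC50 came from fitted curves (mean ± SD, three experiments). Fold-reversal = IC50 without modulator ÷ IC50 with modulator.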

[13] = target: T2, ATP-dependent translocase ABCB1; assay: Reversal of human ABCB1-mediated multidrug resistance in HEK293/MDR19 cells assessed as fold change in colchicine IC50 at 0.5 uM after 72 hrs by CCK8 relative to colchicine IC50; format: cell-based; in short: as §6
HEK293 [14] = assay: Effect on Colchicine-induced cytotoxicity against HEK293 cells assessed as fold change in colchicine IC50 at 1 uM after 72 hrs by CCK8 assay relative to colchicine IC50; format: cell-based; conditions: human, hek293, 72 h; in short: as §5

T2 sequence (P08183 whole entry): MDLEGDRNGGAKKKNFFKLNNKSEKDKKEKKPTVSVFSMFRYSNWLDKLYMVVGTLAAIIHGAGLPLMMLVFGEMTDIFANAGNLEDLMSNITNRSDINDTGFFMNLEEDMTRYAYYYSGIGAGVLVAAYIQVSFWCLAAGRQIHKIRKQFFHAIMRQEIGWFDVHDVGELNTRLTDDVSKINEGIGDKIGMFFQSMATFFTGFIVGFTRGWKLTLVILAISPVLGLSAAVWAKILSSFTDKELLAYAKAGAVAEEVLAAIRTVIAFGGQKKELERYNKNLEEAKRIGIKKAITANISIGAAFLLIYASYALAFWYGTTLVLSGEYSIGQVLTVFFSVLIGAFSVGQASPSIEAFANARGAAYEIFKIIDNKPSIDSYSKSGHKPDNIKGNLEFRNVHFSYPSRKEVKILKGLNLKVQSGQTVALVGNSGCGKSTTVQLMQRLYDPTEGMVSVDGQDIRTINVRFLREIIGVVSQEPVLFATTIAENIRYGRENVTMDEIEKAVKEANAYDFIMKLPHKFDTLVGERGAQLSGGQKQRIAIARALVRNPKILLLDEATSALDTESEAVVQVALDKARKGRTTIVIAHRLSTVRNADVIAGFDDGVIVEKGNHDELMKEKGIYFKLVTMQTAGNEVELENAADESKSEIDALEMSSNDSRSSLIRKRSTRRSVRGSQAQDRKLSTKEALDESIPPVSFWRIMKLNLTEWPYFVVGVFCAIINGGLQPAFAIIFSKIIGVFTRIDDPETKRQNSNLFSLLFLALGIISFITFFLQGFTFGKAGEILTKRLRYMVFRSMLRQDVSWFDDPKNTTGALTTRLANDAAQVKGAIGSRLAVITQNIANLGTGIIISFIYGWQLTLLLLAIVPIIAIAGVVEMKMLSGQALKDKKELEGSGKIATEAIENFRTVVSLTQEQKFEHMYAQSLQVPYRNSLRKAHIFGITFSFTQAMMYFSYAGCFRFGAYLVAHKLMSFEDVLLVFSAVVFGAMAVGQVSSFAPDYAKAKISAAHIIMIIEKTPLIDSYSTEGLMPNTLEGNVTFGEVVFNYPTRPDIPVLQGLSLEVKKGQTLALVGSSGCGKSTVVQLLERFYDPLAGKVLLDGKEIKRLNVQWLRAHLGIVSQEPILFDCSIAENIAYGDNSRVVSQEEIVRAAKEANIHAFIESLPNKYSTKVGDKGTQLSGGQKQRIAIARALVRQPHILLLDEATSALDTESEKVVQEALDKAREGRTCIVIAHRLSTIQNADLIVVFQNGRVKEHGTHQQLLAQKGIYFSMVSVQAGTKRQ

inhibition (INH) [4]: Dose-dependent effect
fold change (FC) [8]: 10.1
fold change (FC) [12]: 0.9
fold change (FC) [13]: 1
Structure (SMILES): C=CC(C)(C)c1cc(/C=C/C(=O)c2ccc(O)cc2)c(OC)cc1O [LICOAGROCHACONE A]
Activity (S1-M1-80 [1]): 2.5%
Activity (S1 [2]): 3%
Activity (S1 [3]): 1.7%
Activity (HEK293 [5]): Non-Toxic
IC50 (GES1): > 180 µM
IC50 (S1-M1-80 [6]): 10 to 50 µM
IC50 (HEK293 [7]): 10 to 50 µM
fold change (FC) [9]: 16.6
fold change (FC) (NCI-H460): 1.1
fold change (FC) [10]: 1.9
fold change (FC) (HEK293 [11]): 0.9
fold change (FC) (HEK293 [14]): 1.1
